Laboratory results from ChEMBL document CHEMBL1123323, “Isolation, synthesis, and antitumor evaluation of spirohydantoin aziridine, a mutagenic metabolite of spirohydantoin mustard” (J Med Chem, 1986).
Values joined by “and” are separate entries in the source; they are usually repeats but may differ in a detail not shown here. Identical values can stand only once.

Experiments:
[1] = Approximate number of tumor cells alive after administration (60 mg/kg, day 1 only) in normal mice; Expressed as therapeutic response; assay type: ADME, organism-based; details: mouse, in vivo
How it was run: (§1)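 Female CDF1 mice given 1×10^6 P388 leukemia cells intraperitoneally. Drug in reagent-grade Me₂SO, dosed by average body weight in 0.1 mL. Life-span increase is from median day of death versus untreated leukemic controls. Tumor cell kill and log change (net change in viable tumor stem cells, end versus start of treatment) use a historical doubling time of 0.44 day.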

P388 [2] = assay: Percent increase in life span of treated (10 mg/kg, qd 1-9 days) mice as compared to the untreated leukemia controls; Expressed as therapeutic response; assay type: functional, Mus musculus; how it was run: as §1
[3] = Approximate number of tumor cells alive after administration (5 mg/kg, qd 1-9 days) in normal mice; Expressed as therapeutic response; assay type: ADME, organism-based; details: mouse, in vivo; how it was run: as §1
[4] = Approximate number of tumor cells alive after administration (10 mg/kg, qd 1-9 days) in normal mice; Expressed as therapeutic response; assay type: ADME, organism-based; details: mouse, in vivo; how it was run: as §1
P388 [5] = assay: Percent of deaths after administration (10 mg/kg, day 1 only) in leukemic mice; assay type: functional, Mus musculus; how it was run: as §1
P388 [6] = assay: Percent increase in life span of treated (60 mg/kg, day 1 only) mice as compared to the untreated leukemia controls; Expressed as therapeutic response; assay type: functional, Mus musculus; how it was run: as §1
P388 [7] = assay: Approximate log change after administration (30 mg/kg, day 1 only) in normal mice; Expressed as therapeutic response; assay type: functional, Mus musculus
How it was run: (§2)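 Female CDF1 mice were implanted intraperitoneally with 1×10^6 P388 leukemia cells. Drug was prepared in reagent-grade Me₂SO according to average body weight, with each dose in 0.1 mL. Concurrent drug toxicity controls were run. Tumor cell kill was calculated from median day of death using a historical doubling time of 0.44 day. Log change is the net change in viable tumor stem cells from the start to the end of treatment.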

P388 [8] = assay: Percent of deaths after administration (60 mg/kg, day 1 only) in leukemic mice; assay type: functional, Mus musculus; how it was run: as §1
P388 [9] = assay: (§3) Approximate number of tumor cells alive after administration (10 mg/kg, day 1 only) in normal mice; Expressed as therapeutic response; assay type: functional, Mus musculus; how it was run: as §1
Salmonella typhimurium [10] = assay: Mutagenic activity against Salmonella Typhimurium TA1535 (SHM equiv/plate 100 ug); Expressed as difference between the observed number of revertants and the average number of spontaneous revertants (Expt 2); assay type: functional, Salmonella enterica subsp. enterica serovar Typhimurium
How it was run: (§4)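 Salmonella typhimurium TA1535 plate incorporation assay without S9 activation. TLC-isolated metabolite and synthetic aziridine dosed as SHM equivalents per plate. Score is revertants minus mean spontaneous revertants, from two separate experiments.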

Salmonella typhimurium [11] = assay: Mutagenic activity against Salmonella Typhimurium TA1535 (SHM equiv/plate 10 ug); Expressed as difference between the observed number of revertants and the average number of spontaneous revertants (Expt 2); assay type: functional, Salmonella enterica subsp. enterica serovar Typhimurium; how it was run: as §4
P388 [12] = assay: Percent of deaths after administration (20 mg/kg, day 1 only) in normal mice; assay type: functional, Mus musculus
How it was run: (§5)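 Non-tumored mice treated concurrently as drug toxicity controls. Drug in reagent-grade Me₂SO, dosed by average body weight in 0.1 mL. Deaths scored.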

[13] = Approximate number of tumor cells alive after administration (20 mg/kg, qd 1-9 days) in normal mice; Expressed as therapeutic response; assay type: ADME, organism-based; details: mouse, in vivo; how it was run: as §1
P388 [14] = assay: Percent increase in life span of treated (5 mg/kg, qd 1-9 days) mice as compared to the untreated leukemia controls; Expressed as therapeutic response; assay type: functional, Mus musculus; how it was run: as §1
P388 [15] = assay: Percent of deaths after administration (30 mg/kg, day 1 only) in normal mice; assay type: functional, Mus musculus; how it was run: as §5
P388 [16] = assay: Percent of deaths after administration (20 mg/kg, qd 1-9 days) in normal mice; assay type: functional, Mus musculus; how it was run: as §5
P388 [17] = assay: Approximate number of tumor cells alive after administration (30 mg/kg, day 1 only) in normal mice; Expressed as therapeutic response; assay type: functional, Mus musculus; how it was run: as §1
P388 [18] = assay: Percent increase in life span of treated (20 mg/kg, qd 1-9 days) mice as compared to the untreated leukemia controls; Expressed as therapeutic response; assay type: functional, Mus musculus; how it was run: as §1
Salmonella typhimurium [19] = assay: Mutagenic activity against Salmonella Typhimurium TA1535 (SHM equiv/plate 1 ug); Expressed as difference between the observed number of revertants and the average number of spontaneous revertants (Expt 2); assay type: functional, Salmonella enterica subsp. enterica serovar Typhimurium; how it was run: as §4
P388 [20] = assay: Approximate log change after administration (20 mg/kg, day 1 only) in normal mice; Expressed as therapeutic response; assay type: functional, Mus musculus; how it was run: as §2
P388 [21] = assay: Percent of deaths after administration (30 mg/kg, day 1 only) in leukemic mice; assay type: functional, Mus musculus; how it was run: as §1
P388 [22] = assay: Percent of deaths after administration (20 mg/kg, day 1 only) in leukemic mice; assay type: functional, Mus musculus
Salmonella typhimurium [23] = assay: Mutagenic activity against Salmonella Typhimurium TA1535 (SHM equiv/plate 10 ug); Expressed as difference between the observed number of revertants and the average number of spontaneous revertants (Expt 1); assay type: functional, Salmonella enterica subsp. enterica serovar Typhimurium; how it was run: as §4
[24] = Approximate number of tumor cells alive after administration (45 mg/kg, day 1 only) in normal mice; Expressed as therapeutic response; assay type: ADME, organism-based; details: mouse, in vivo; how it was run: as §1
Salmonella typhimurium [25] = assay: Mutagenic activity against Salmonella Typhimurium TA1535 (SHM equiv/plate 1 ug); Expressed as difference between the observed number of revertants and the average number of spontaneous revertants (Expt 1); assay type: functional, Salmonella enterica subsp. enterica serovar Typhimurium; how it was run: as §4
P388 [26] = assay: Percent of deaths after administration (10 mg/kg, qd 1-9 days) in leukemic mice; assay type: functional, Mus musculus; how it was run: as §1
P388 [27] = assay: Percent of deaths after administration (60 mg/kg, day 1 only) in normal mice; assay type: functional, Mus musculus; how it was run: as §5
P388 [28] = assay: Percent of deaths after administration (5 mg/kg, qd 1-9 days) in leukemic mice; assay type: functional, Mus musculus; how it was run: as §1
P388 [29] = assay: Percent increase in life span of treated (10 mg/kg, day 1 only) mice as compared to the untreated leukemia controls; Expressed as therapeutic response; assay type: functional, Mus musculus; how it was run: as §1
P388 [30] = assay: Percent increase in life span of treated (20 mg/kg, day 1 only) mice as compared to the untreated leukemia controls; Expressed as therapeutic response; assay type: functional, Mus musculus; how it was run: as §1
P388 [31] = assay: Percent increase in life span of treated (30 mg/kg, day 1 only) mice as compared to the untreated leukemia controls; Expressed as therapeutic response; assay type: functional, Mus musculus; how it was run: as §1
P388 [32] = assay: Approximate number of tumor cells alive after administration (20 mg/kg, day 1 only) in normal mice; Expressed as therapeutic response; assay type: functional, Mus musculus; how it was run: as §1
P388 [33] = assay: Percent of deaths after administration (45 mg/kg, day 1 only) in leukemic mice; assay type: functional, Mus musculus; how it was run: as §1
P388 [34] = assay: Percent of deaths after administration (20 mg/kg, qd 1-9 days) in leukemic mice; assay type: functional, Mus musculus; how it was run: as §1
P388 [35] = assay: Approximate number of tumor cells alive after administration (5 mg/kg, day 1 only) in normal mice; Expressed as therapeutic response; assay type: functional, Mus musculus; how it was run: as §1
P388 [36] = assay: Percent increase in life span of treated (5 mg/kg, day 1 only) mice as compared to the untreated leukemia controls; Expressed as therapeutic response; assay type: functional, Mus musculus; how it was run: as §1
P388 [37] = assay: Approximate log change after administration (10 mg/kg, day 1 only) in normal mice; Expressed as therapeutic response; assay type: functional, Mus musculus; how it was run: as §1
P388 [38] = assay: Percent of deaths after administration (15 mg/kg, day 1 only) in normal mice; assay type: functional, Mus musculus; how it was run: as §5
P388 [39] = assay: Percent of deaths after administration (5 mg/kg, day 1 only) in leukemic mice; assay type: functional, Mus musculus; how it was run: as §1
P388 [40] = assay: Percent of deaths after administration (15 mg/kg, day 1 only) in leukemic mice; assay type: functional, Mus musculus; how it was run: as §1
P388 [41] = assay: Approximate log change after administration (5 mg/kg, day 1 only) in normal mice; Expressed as therapeutic response; assay type: functional, Mus musculus; how it was run: as §1
[42] = Approximate number of tumor cells alive after administration (15 mg/kg, day 1 only) in normal mice; Expressed as therapeutic response; assay type: ADME, organism-based; details: mouse, in vivo; how it was run: as §1
[43] = as §3; assay type: ADME, organism-based; details: mouse, in vivo; how it was run: as §1
P388 [44] = assay: Percent of deaths after administration (10 mg/kg, day 1 only) in normal mice; assay type: functional, Mus musculus; how it was run: as §5
P388 [45] = assay: Percent increase in life span of treated (15 mg/kg, day 1 only) mice as compared to the untreated leukemia controls; Expressed as therapeutic response; assay type: functional, Mus musculus; how it was run: as §1

O=C1NC2(CCCCC2)C(=O)N1CCN1CC1
Activity [1]: Toxic
ILS (P388 [2]): -40%
Activity [3]: Toxic
Activity [4]: Toxic
Activity (P388 [5]): 0%
ILS (P388 [6]): -30%
Log change (P388 [7]): 0
Activity (P388 [8]): 50%
Activity (P388 [9]): 4800000
Activity (Salmonella typhimurium [10]): 2000%
Activity (Salmonella typhimurium [11]): 238
Activity (P388 [12]): 0%
Activity [13]: Toxic
ILS (P388 [14]): -5%
Activity (P388 [15]): 0%
Activity (P388 [16]): 0%
Activity (P388 [17]): 4800000
ILS (P388 [18]): -25%
Activity (Salmonella typhimurium [19]): 21
Log change (P388 [20]): 0
Activity (P388 [21]): 16% and 0%
Activity (P388 [22]): 0%
Activity (Salmonella typhimurium [23]): 227
Activity [24]: Toxic
Activity (Salmonella typhimurium [25]): 15
Activity (P388 [26]): 0%
Activity (P388 [27]): 0%
Activity (P388 [28]): 83%
ILS (P388 [29]): 0%
ILS (P388 [30]): 0%
ILS (P388 [31]): 0%
Activity (P388 [32]): 4800000
Activity (P388 [33]): 33%
Activity (P388 [34]): 83%

O=C1NC2(CCCCC2)C(=O)N1CCN(CCCl)CCCl [SPIROMUSTINE]
ILS (P388 [2]): -50%
Activity [3]: Toxic
Activity [4]: Toxic
Activity (P388 [35]): 43000
Activity (P388 [9]): 8900
ILS (P388 [36]): 30%
Log change (P388 [37]): -2.7
Activity (P388 [38]): 50%
Activity [13]: Toxic
ILS (P388 [14]): -45%
ILS (P388 [18]): -60%
Activity (P388 [39]): 10%
Activity (P388 [40]): 40%
Log change (P388 [41]): -2.1
Activity (P388 [26]): 100%
Activity [42]: Toxic
Activity (P388 [28]): 100%
Activity [43]: Toxic
Activity (P388 [44]): 33%
ILS (P388 [45]): 35%
Activity (P388 [34]): 100%
